This is an account of results in ChEMBL document CHEMBL4229372, “Synthesis and anti-mitotic activity of 2,4- or 2,6-disubstituted- and 2,4,6-trisubstituted-2H-pyrazolo[4,3-c]pyridines” (2018).

Holding throughout (format): functional
Experiment [1] has as its system MCF7. Put plainly: Cell cycle arrest in human MCF7 cells assessed as accumulation at G2/M phase at 83 nM after 24 hrs by propidium iodide staining-based flow cytometric analysis (reference value: 5.3%). In short, it runs like this: (§1)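 MCF-7 cells in DMEM with 10% FBS and penicillin/streptomycin at 37 °C, 5% CO2. Asynchronous cells were treated 24 h, PBS-washed, trypsinized and quenched with 0.1% trypsin inhibitor. Staining used 5× citrate/IGEPAL/spermine/Tris buffer (pH 7.6) with 50 μg/mL propidium iodide. DNA content was read by 488 nm flow cytometry and cell-cycle phases modelled.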

Experiment [2] has as its system K562. Nature of the experiment: Cell cycle arrest in human K562 cells assessed as accumulation at G1 phase at 83 nM after 24 hrs by propidium iodide staining-based flow cytometric analysis (reference value: 34.6%).
For experiment [3], the system named is MCF7. Put plainly: Cell cycle arrest in human MCF7 cells assessed as accumulation at G1 phase at 83 nM after 24 hrs by propidium iodide staining-based flow cytometric analysis (reference value: 60.7%). Summed up: as §1
Experiment [4] relates to K562. Nature of the experiment: Cell cycle arrest in human K562 cells assessed as accumulation at sub G1 phase at 83 nM after 24 hrs by propidium iodide staining-based flow cytometric analysis (reference value: 15%).
Experiment [5] relates to K562. Nature of the experiment: Cell cycle arrest in human K562 cells assessed as accumulation at S phase at 83 nM after 24 hrs by propidium iodide staining-based flow cytometric analysis (reference value: 50.3%).
The subject of experiment [6] is K562. Nature of the experiment: Cell cycle arrest in human K562 cells assessed as accumulation at G2/M phase assessed as accumulation of histone H3 phosphorylation at serine 10 residues at 40 ng/ml uM after 24 hrs by propidium iodide staining-based flow cytometric analysis (reference value: 2.2%).
Experiment [7] has as its system MCF7. Put plainly: Cell cycle arrest in human MCF7 cells assessed as accumulation at S phase at 83 nM after 24 hrs by propidium iodide staining-based flow cytometric analysis (reference value: 34.1%). Summed up:
as §1

In experiment [8] the test system is MCF7. Nature of the experiment: Cell cycle arrest in human MCF7 cells assessed as accumulation at sub G1 phase at 83 nM after 24 hrs by propidium iodide staining-based flow cytometric analysis (reference value: 7.1%). Summed up:
as §1

In experiment [9] the test system is K562. Nature of the experiment: Cell cycle arrest in human K562 cells assessed as accumulation at G2/M phase at 83 nM after 24 hrs by propidium iodide staining-based flow cytometric analysis (reference value: 15%).
The test system of experiment [10] is MCF7. Put plainly: Cell cycle arrest in human MCF7 cells assessed as accumulation at G2/M phase at 0.25 uM after 24 hrs by propidium iodide staining-based flow cytometric analysis (reference value: 5.3%). Summed up:
as §1

Experiment [11] relates to K562. Nature of the experiment: Cell cycle arrest in human K562 cells assessed as accumulation at G1 phase at 0.25 uM after 24 hrs by propidium iodide staining-based flow cytometric analysis (reference value: 34.6%).
The subject of experiment [12] is MCF7. Put plainly: Cell cycle arrest in human MCF7 cells assessed as accumulation at G1 phase at 0.25 uM after 24 hrs by propidium iodide staining-based flow cytometric analysis (reference value: 60.7%). In short, it runs like this:
as §1

Experiment [13] has as its system MCF7. Put plainly: Cell cycle arrest in human MCF7 cells assessed as accumulation at sub G1 phase at 0.25 uM after 24 hrs by propidium iodide staining-based flow cytometric analysis (reference value: 7.1%). In short, it runs like this:
as §1

Experiment [14] relates to K562. Put plainly: Cell cycle arrest in human K562 cells assessed as accumulation at sub G1 phase at 0.25 uM after 24 hrs by propidium iodide staining-based flow cytometric analysis (reference value: 15%).
Experiment [15] has as its system MCF7. Nature of the experiment: Cell cycle arrest in human MCF7 cells assessed as accumulation at S phase at 0.25 uM after 24 hrs by propidium iodide staining-based flow cytometric analysis (reference value: 34.1%). Summed up:
as §1

The subject of experiment [16] is K562. Nature of the experiment: Cell cycle arrest in human K562 cells assessed as accumulation at S phase at 0.25 uM after 24 hrs by propidium iodide staining-based flow cytometric analysis (reference value: 50.3%).
Experiment [17] concerns K562. Nature of the experiment: Cell cycle arrest in human K562 cells assessed as accumulation at G2/M phase at 0.25 uM after 24 hrs by propidium iodide staining-based flow cytometric analysis (reference value: 15%).

SMILES strings stand for the structures.

With `COC(=O)Nc1nc2cc(C(=O)c3cccs3)ccc2[nH]1` [NOCODAZOLE], the Activity in the experiment on MCF7 [1] was 35.7%; with K562 [2] it was 3.6%; in the experiment on MCF7 [3] it was 14.4%; with K562 [4], 49.4%; with K562 [5], 26.8%; with K562 [6] it was 33.2%. For the same compound, the Activity in the experiment with MCF7 [7] was 49.9%; in the experiment with MCF7 [8] it was 32.1%; in the experiment with K562 [9], 69.7%.
On to `CC(=O)c1c(C)c2cnc(Nc3ccc(N4CCNCC4)cn3)nc2n(C2CCCC2)c1=O` [PALBOCICLIB], for which the Activity in the experiment on MCF7 [10] is 4.6%; with K562 [11] it was 54%; with MCF7 [12], 90%; with MCF7 [13], 7.5%; in the experiment on K562 [14] it was 35%; in the experiment with MCF7 [15], 5.5%. Besides, the Activity in the experiment on K562 [16] stood at 30.1%; in the experiment with K562 [17], 15.9%.
